Reference: ChEMBL document CHEMBL1154139, “Isolation of aerucyclamides C and D and structure revision of microcyclamide 7806A: heterocyclic ribosomal peptides from Microcystis aeruginosa PCC 7806 and their antiparasite evaluation” (J Nat Prod, 2008)
pIC50: −log10 of the molar value.

Experiments:
[1] = tested on: Plasmodium falciparum; assay: Antiplasmodial activity against Plasmodium falciparum W2; format: functional, organism-based
[2] = tested on: MCF7; assay: Cytotoxicity against human MCF7 cells; format: cell-based
[3] = tested on: L6; assay: Cytotoxicity against rat L6 cells; format: cell-based
In short: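 Rat skeletal myoblasts (L-6) grown in RPMI 1640 with 10% FBS and 2 mM L-glutamine, exposed to serial dilutions 90 to 0.123 µg/mL at 37 °C, 5% CO2. Alamar Blue (resazurin) read-out by fluorescence (ex 536/em 588 nm) as percent of control cultures; IC50 from sigmoidal inhibition curves.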

[4] = tested on: Plasmodium falciparum; assay: Antiplasmodial activity against chloroquine-resistant Plasmodium falciparum K1 assessed as [3H]hypoxanthine incorporation after 48 hrs by beta-plate liquid scintillation counting; format: functional, organism-based
In short: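 K1 strain (chloroquine- and pyrimethamine-resistant) in infected human red blood cells, RPMI 1640 with 5% Albumax, exposed to serial dilutions for 48 h at 37 °C under reduced oxygen. 0.5 µCi [3H]-hypoxanthine then added for a further 24 h. Cells harvested onto glass-fiber filters and counted. CPM expressed as % of untreated controls, IC50 taken from sigmoidal curves. Run in duplicate, repeated once.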

[5] = tested on: Trypanosoma brucei rhodesiense; assay: Antitrypanosomal activity against Trypanosoma brucei rhodesiense STIB900 by fluorescence assay; format: functional, organism-based
[6] = tested on: Thamnocephalus platyurus; assay: Cytotoxicity against Thamnocephalus platyurus; format: functional
In short: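 Instar II-III larvae hatched from cysts, tested in multiwell plates at six concentrations from 1 to 100 µM, in triplicate. Value derived by nonlinear regression.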

Structure (SMILES)	pIC50 [1]	pIC50 [2]	pIC50 [3]	pIC50 [4]	pIC50 [5]	LC50 [6]
Cc1oc2nc1C(=O)N[C@H](C)c1nc(cs1)C(=O)N[C@H](C(C)C)c1nc(cs1)C(=O)N[C@@H]2C [VENTURAMIDE A]	5.09	4.88				
CSCC[C@@H]1NC(=O)c2csc(n2)CNC(=O)[C@H]2N=C(O[C@@H]2C)[C@H](Cc2ccccc2)NC(=O)[C@@H]2CSC1=N2 [AERUCYCLAMIDE D]			< 3.82	5.20	4.30	
CC[C@H](C)[C@H]1NC(=O)c2coc(n2)[C@H](C(C)C)NC(=O)[C@H]2N=C(O[C@@H]2C)[C@H](C)NC(=O)c2csc1n2 [AERUCYCLAMIDE C]			3.97	5.64	5.04	70.5 µM
CC[C@H](C)[C@@H]1NC(=O)c2csc(n2)[C@@H]([C@@H](C)CC)NC(=O)c2csc(n2)CNC(=O)[C@H]2N=C1O[C@@H]2C [AERUCYCLAMIDE B]			3.92	6.15	4.80	
Cc1oc2nc1C(=O)N[C@H]([C@@H](C)O)c1nc(cs1)C(=O)N[C@H](C(C)C)c1nc(cs1)C(=O)N[C@@H]2C [VENTURAMIDE B]	5.28	< 4.27				
CC[C@H](C)[C@@H]1NC(=O)[C@H]2CSC(=N2)[C@@H]([C@@H](C)CC)NC(=O)c2csc(n2)CNC(=O)[C@H]2N=C1O[C@@H]2C [AERUCYCLAMIDE A]			< 3.77	5.30	4.25	
